Assay results taken from ChEMBL document CHEMBL5252639, “Exploration of cytotoxic potential and tubulin polymerization inhibition activity of cis-stilbene-1,2,3-triazole congeners” (RSC Med Chem, 2023).
Calls of active or inactive are those of the source. No cut-off for these calls is given here.

What was measured:
HCT-116 [1] = experiment: Induction of apoptosis in human HCT-116 cells assessed as micronuclei formation at 3.25 to 6.50 uM measured for 24 hrs by AO/EB staining based microscopic analysis; assay type: functional, cell-based; conditions: dose 3.25-6.5 µM
Procedure, shortened: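 Media removed; acridine orange and ethidium bromide (10 µg/ml, equal volumes) added in 1 mL PBS. Imaged immediately by fluorescence microscopy (excitation 488 nm, emission 550 nm) at 20X.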

HCT-116 [2] = experiment: Induction of cell cycle arrest in human HCT-116 cells assessed as accumulation of cells at G0/G1 phase at 6.50 uM measured after 48 hrs by PI staining based flow cytometry analysis relative to control (reference value: 70.34%); assay type: functional; conditions: dose 6.5 µM
HCT-116 [3] = experiment: Induction of apoptosis in human HCT-116 cells assessed as late apoptotic cells at 1.62 uM measured after 24 hrs by Annexin V-FITC/propidium iodide staining based flow cytometry (reference value: 0.00%); assay type: functional
HCT-116 [4] = experiment: Induction of apoptosis in human HCT-116 cells assessed as viable cells at 3.25 uM measured after 24 hrs by Annexin V-FITC/propidium iodide staining based flow cytometry (reference value: 99.71%); assay type: functional; conditions: read-out: Activity
[5] = Cytotoxicity against human HaCaT cells assessed as inhibition of cell growth measured for 24 hrs by MTT assay; assay type: toxicity, cell-based
Procedure, shortened: (§1)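 Cells were kept at 37 °C with 5% CO2 in suitable medium with 10% FBS and 1% antibiotic-antimycotic, and passaged at 80-90% confluency using 0.25% trypsin/1 mM EDTA. They were seeded at 1×10^3–4×10^3 cells/well and attached overnight. Compounds came from 10 mM DMSO stocks diluted in medium and were applied for 24 h. MTT (0.5 mg/mL) was added for 4 h at 37 °C, formazan was dissolved in DMSO, and absorbance was read at 570 nm.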

HCT-116 [6] = experiment: Induction of apoptosis in human HCT-116 cells assessed as early apoptotic cells at 6.50 uM measured after 24 hrs by Annexin V-FITC/propidium iodide staining based flow cytometry (reference value: 0.28%); assay type: functional; conditions: dose 6.5 µM
HCT-116 [7] = experiment: Induction of apoptosis in human HCT-116 cells assessed as formation of membrane blebs at 1.62 uM measured for 24 hrs by AO/EB staining based microscopic analysis; assay type: functional, cell-based
Tubulin (Homo sapiens) [8] = biological target: T1, Tubulin (Homo sapiens) (UniProt P68371+Q9H4B7+P0DPH7+P68366+Q13509+Q71U36+P04350+Q3ZCM7+P07437+P68363+Q9BQE3+Q6PEY2+Q13885+Q9BVA1+Q9BUF5); experiment: Inhibition of tubulin polymerization in human HCT-116 cells at 3.25 uM measured after 1 hr relative to control; assay type: cell-based
HCT-116 [9] = experiment: Induction of apoptosis in human HCT-116 cells assessed as necrotic cells at 6.50 uM measured after 24 hrs by Annexin V-FITC/propidium iodide staining based flow cytometry (reference value: 0.00%); assay type: functional; conditions: dose 6.5 µM
HCT-116 [10] = experiment: Induction of apoptosis in human HCT-116 cells assessed as late apoptotic cells at 6.50 uM measured after 24 hrs by Annexin V-FITC/propidium iodide staining based flow cytometry (reference value: 0.00%); assay type: functional; conditions: dose 6.5 µM
HCT-116 [11] = experiment: Induction of apoptosis in human HCT-116 cells assessed as viable cells at 1.62 uM measured after 24 hrs by Annexin V-FITC/propidium iodide staining based flow cytometry (reference value: 99.71%); assay type: functional; conditions: read-out: Activity
Tubulin (Homo sapiens) [12] = biological target: T1, Tubulin (Homo sapiens); experiment: Inhibition of tubulin polymerization in human HCT-116 cells at 1.62 uM measured after 1 hr relative to control; assay type: cell-based
HCT-116 [13] = experiment: Induction of cell cycle arrest in human HCT-116 cells assessed as accumulation of cells at G0/G1 phase at 3.25 uM measured after 24 hrs by PI staining based flow cytometry analysis relative to control (reference value: 70.34%)
A549 = experiment: Cytotoxicity against human A549 cells assessed as inhibition of cell growth measured for 24 hrs by MTT assay; assay type: functional, cell-based; conditions: A549, 24 h; procedure, shortened: as §1
HCT-116 [14] = experiment: Induction of apoptosis in human HCT-116 cells assessed as viable cells at 6.50 uM measured after 24 hrs by Annexin V-FITC/propidium iodide staining based flow cytometry (reference value: 99.71%); assay type: functional; conditions: read-out: Activity
HCT-116 [15] = experiment: Induction of cell cycle arrest in human HCT-116 cells assessed as accumulation of cells at G2/M phase at 6.50 uM measured after 48 hrs by PI staining based flow cytometry analysis relative to control (reference value: 15.61%); assay type: functional; conditions: dose 6.5 µM
HCT-116 [16] = experiment: Induction of cell cycle arrest in human HCT-116 cells assessed as accumulation of cells at G0/G1 phase at 1.62 uM measured after 24 hrs by PI staining based flow cytometry analysis relative to control (reference value: 70.34%)
HCT-116 [17] = experiment: Induction of morphological change in human HCT-116 cells assessed as cell detachment incubated for 24 hrs by phase contrast microscopic analysis; assay type: functional, cell-based
Procedure, shortened: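 HCT-116 plated at 1 × 10^6 cells/mL in RPMI + 10% FBS and allowed to adhere 24 h at 37 °C, 5% CO2. […] After 24 h, morphology imaged by phase-contrast microscopy at 20X.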

Tubulin (Homo sapiens) [18] = biological target: T1, Tubulin (Homo sapiens); experiment: Inhibition of tubulin polymerization in human HCT-116 cells at 6.50 uM measured after 1 hr relative to control; assay type: cell-based; conditions: dose 6.5 µM
HCT-116 [19] = experiment: Induction of cell cycle arrest in human HCT-116 cells assessed as accumulation of cells at G2/M phase at 1.62 uM measured after 24 hrs by PI staining based flow cytometry analysis relative to control (reference value: 15.61%)
HCT-116 [20] = experiment: Induction of cell cycle arrest in human HCT-116 cells assessed as accumulation of cells at S phase at 1.62 uM measured after 24 hrs by PI staining based flow cytometry analysis relative to control (reference value: 5.55%)
HCT-116 [21] = experiment: Induction of apoptosis in human HCT-116 cells assessed as cell rounding at 1.62 uM measured for 24 hrs by AO/EB staining based microscopic analysis; assay type: functional
HCT-116 [22] = experiment: Induction of apoptosis in human HCT-116 cells assessed as necrotic cells at 1.62 uM measured after 24 hrs by Annexin V-FITC/propidium iodide staining based flow cytometry (reference value: 0.00%); assay type: functional
HCT-116 [23] = experiment: Induction of apoptosis in human HCT-116 cells assessed as early apoptotic cells at 3.25 uM measured after 24 hrs by Annexin V-FITC/propidium iodide staining based flow cytometry (reference value: 0.28%); assay type: functional
HCT-116 [24] = experiment: Induction of apoptosis in human HCT-116 cells assessed as cell fragmentation measured for 24 hrs by DAPI staining based microscopic analysis; assay type: functional; conditions: dose 1.62-6.5 µM
Procedure, shortened: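 Cells were seeded at 1×10^6 cells/well in 24-well plates and cultured 24 h. […] After PBS washing they were fixed in 4% paraformaldehyde for 30 min, permeabilized with 0.1% Triton X for 15 min, and stained with 1 µM DAPI for 15 min. Imaging used fluorescence microscopy (ex 350/em 460 nm) at 20X.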

Structure (SMILES): COc1ccc(/C=C(/C(=O)OCc2cn(Cc3cc(F)ccc3F)nn2)c2ccc(OC)c(OC)c2)cc1OC
- Activity (HCT-116 [1]): Active
- Activity (HCT-116 [2]): 38.48%
- Activity (HCT-116 [3]): 0.16%
- viability at 3.25 µM (HCT-116 [4]): 44.6%
- IC50 at 24 h [5]: 72.2 µM
- Activity (HCT-116 [6]): 10.71%
- Activity (HCT-116 [7]): Active
- inhibition (Tubulin (Homo sapiens) [8]): 36.5%
- Activity (HCT-116 [9]): 12.94%
- Activity (HCT-116 [10]): 49.32%
- viability at 1.62 µM (HCT-116 [11]): 81.7%
- inhibition (Tubulin (Homo sapiens) [12]): 33.4%
- Activity (HCT-116 [13]): 50.62%
- IC50 (A549): 11.3 µM
- viability at 6.5 µM (HCT-116 [14]): 27.5%
- Activity (HCT-116 [15]): 46.89%
- Activity (HCT-116 [16]): 70.12%
- Activity (HCT-116 [17]): Dose-Dependent Effect
- inhibition (Tubulin (Homo sapiens) [18]): 65.2%
- Activity (HCT-116 [19]): 22.06%
- Activity (HCT-116 [20]): 7.32%
- Activity (HCT-116 [21]): Active
- Activity (HCT-116 [22]): 0.52%
- Activity (HCT-116 [23]): 13.51%
- Activity (HCT-116 [24]): Dose-Dependent Effect
